According to ChEMBL document CHEMBL4330087, “Synthesis, antimicrobial activity, attenuation of aminoglycoside resistance in MRSA, and ribosomal A-site binding of pyrene-neomycin conjugates” (Eur J Med Chem, 2019):
Values after ≈ are worked out from the molar mass of the structure shown. Active and inactive are the calls of the source. No cut-off for these calls is given here.

Tests used:
Staphylococcus aureus [1] = test: Antibacterial activity against NEO-sensitive Staphylococcus aureus C2 after 15 to 20 hrs by CLSI protocol based microdilution assay; type: functional
Outline: (§1)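 CLSI broth microdilution MIC in triplicate on exponential-phase cells, ~3×10^5 cells per mL in cation-adjusted Mueller-Hinton broth. Compound was added from 10× stocks in 10% DMSO as serial 2-fold dilutions, final 50 to 0.78 μM. Plates were incubated at 37 °C, humidified, 15-20 h. Growth was read as absorbance at 595 nm, and percent inhibition was averaged over triplicates.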

Bacillus anthracis = test: Antibacterial activity against NEO-sensitive Bacillus anthracis BA852 after 15 to 20 hrs by CLSI protocol based microdilution assay; type: functional
Outline: (§2)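 CLSI broth microdilution on exponential-phase bacteria at ~3×10^5 cells/mL in cation-adjusted Mueller-Hinton broth. Serial 2-fold dilutions gave final concentrations of 50 to 0.78 μM; compound stocks were 10× in 10% DMSO. Incubated at 37 °C for 15-20 h, growth read at A595. Percent inhibition averaged over triplicates; MIC in μM.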

Staphylococcus aureus [2] = test: Antibacterial activity against NEO-sensitive Staphylococcus aureus 6538 after 15 to 20 hrs by CLSI protocol based microdilution assay; type: functional; outline: as §1
Staphylococcus aureus [3] = test: Antibacterial activity against NEO-sensitive Staphylococcus aureus NRS77 after 15 to 20 hrs by CLSI protocol based microdilution assay; type: functional; outline: as §1
Ribosomal RNA A-site [4] = test: Displacement of F-NEO from Escherichia coli rRNA-A site after 10 to 20 mins by fluorescence assay; type: nucleic-acid assay
Outline: (§3)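 A 100 nM F-NEO:A-site RNA complex in 10 mM HEPES, 50 mM NaCl, 0.04 mM EDTA, pH 7.0 was titrated with 2-fold dilutions of ligand from 20 to 0.009 μM, or from 60 or 40 μM for weaker ligands. Incubated 10-20 min at room temperature, fluorescence read at ex 485/em 525 nm. IC50 from dose-response curve fit.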

Escherichia coli [5] = test: Antibacterial activity against multidrug-resistant Escherichia coli H4H after 15 to 20 hrs by CLSI protocol based microdilution assay; type: functional; outline: as §2
Staphylococcus aureus [6] = test: Antibacterial activity against NEO-sensitive Staphylococcus aureus C1 after 15 to 20 hrs by CLSI protocol based microdilution assay; type: functional; outline: as §1
Escherichia coli [7] = test: Antibacterial activity against NEO-sensitive Escherichia coli harboring TolC mutant after 15 to 20 hrs by CLSI protocol based microdilution assay; type: functional; outline: as §2
Ribosomal RNA A-site [8] = test: Binding affinity to rRNA-A site in human MDA-MB-231 cells assessed as inhibition of protein translation; type: cell-based
[9] = tested on: Staphylococcus epidermidis; test: Antibacterial activity against NEO-sensitive Staphylococcus epidermidis 12384 after 15 to 20 hrs by CLSI protocol based microdilution assay; type: functional; outline: as §2
Staphylococcus aureus [10] = test: Antibacterial activity against methicillin-resistant Staphylococcus aureus A960649 after 15 to 20 hrs by CLSI protocol based microdilution assay; type: functional; outline: as §2
Staphylococcus aureus [11] = test: Antibacterial activity against NEO-sensitive Staphylococcus aureus 25923 after 15 to 20 hrs by CLSI protocol based microdilution assay; type: functional; outline: as §2
[12] = Toxicity in Caenorhabditis elegans infected with methicillin-resistant Staphylococcus aureus assessed as effect on nematode larvae viability by measuring decrease in formazan production at 3.13 to 1.56 uM after 24 hrs by MTT assay
[13] = tested on: Mycolicibacterium smegmatis; test: Antibacterial activity against NEO-sensitive Mycobacterium smegmatis after 15 to 20 hrs by CLSI protocol based microdilution assay; type: functional; outline: as §2
[14] = Toxicity in Caenorhabditis elegans infected with methicillin-resistant Staphylococcus aureus assessed as effect on nematode larvae viability by measuring decrease in formazan production at 6.25 to 50 uM after 24 hrs by MTT assay relative to control
Ribosomal RNA A-site [15] = test: Displacement of F-NEO from human cytosolic rRNA-A site after 10 to 20 mins by fluorescence assay; type: nucleic-acid assay; outline: as §3
Streptococcus pyogenes = test: Antibacterial activity against NEO-resistant Streptococcus pyogenes C203 after 15 to 20 hrs by CLSI protocol based microdilution assay; type: functional; outline: as §2
Escherichia coli [16] = test: Antibacterial activity against NEO-sensitive Escherichia coli ATCC 25922 after 15 to 20 hrs by CLSI protocol based microdilution assay; type: functional; outline: as §2
Staphylococcus aureus [17] = test: Antibacterial activity against methicillin-resistant Staphylococcus aureus SU-5 after 15 to 20 hrs by CLSI protocol based microdilution assay; type: functional; outline: as §2
Staphylococcus aureus [18] = test: Antibacterial activity against NEO-sensitive Staphylococcus aureus harboring NorA mutant after 15 to 20 hrs by CLSI protocol based microdilution assay; type: functional; outline: as §2
Staphylococcus aureus [19] = test: Antibacterial activity against methicillin-resistant Staphylococcus aureus 33591 after 15 to 20 hrs by CLSI protocol based microdilution assay; type: functional; outline: as §2
Staphylococcus aureus [20] = test: Antibacterial activity against methicillin-resistant Staphylococcus aureus M0602 after 15 to 20 hrs by CLSI protocol based microdilution assay; type: functional; outline: as §2

## NC[C@@H]1O[C@H](O[C@H]2[C@@H](O)[C@H](O[C@@H]3[C@@H](O)[C@H](N)C[C@H](N)[C@H]3O[C@H]3O[C@H](CN)[C@@H](O)[C@H](O)[C@H]3N)O[C@@H]2CO)[C@H](N)[C@@H](O)[C@@H]1O [FRAMYCETIN]
Staphylococcus aureus [1]
  MIC: 6.3 µM (≈ 3.87 µg/mL)
Bacillus anthracis
  MIC: 1.56 µM (≈ 0.959 µg/mL)
Staphylococcus aureus [2]
  MIC: 3.2 µM (≈ 1.97 µg/mL)
Staphylococcus aureus [3]
  MIC: 1.6 µM (≈ 0.983 µg/mL)
Ribosomal RNA A-site [4]
  IC50: 87 nM
Escherichia coli [5]
  MIC: 400 µM (≈ 246 µg/mL)
Staphylococcus aureus [6]
  MIC: 3.2 µM (≈ 1.97 µg/mL)
Escherichia coli [7]
  MIC: 1.56 µM (≈ 0.959 µg/mL)
Ribosomal RNA A-site [8]
  IC50: 139 nM
[9]
  MIC: 1.56 µM (≈ 0.959 µg/mL)
Staphylococcus aureus [10]
  MIC: 100 µM (≈ 61.5 µg/mL)
Staphylococcus aureus [11]
  MIC: 1.56 µM (≈ 0.959 µg/mL)
[12]
  Activity: Non-Toxic
[13]
  MIC: 0.78 µM (≈ 0.479 µg/mL)
[14]
  Activity: 50 to 75%
Ribosomal RNA A-site [15]
  IC50: 76 nM
Streptococcus pyogenes
  MIC: inactive
Escherichia coli [16]
  MIC: 3.13 µM (≈ 1.92 µg/mL)
Staphylococcus aureus [17]
  MIC: 200 to 400 µM (≈ 123 to 246 µg/mL)
Staphylococcus aureus [18]
  MIC: 1.56 µM (≈ 0.959 µg/mL)
Staphylococcus aureus [19]
  MIC: 400 µM (≈ 246 µg/mL)
Staphylococcus aureus [20]
  MIC: > 400 µM
